Active and inactive are the calls of the source. The calls are words filed in the database; no cut-off is given here.
Experiments:
[1] = biological target: NACHT, LRR and PYD domains-containing protein 3 (Mus musculus) (UniProt Q8R4B8); experiment: Inhibition of NLRP3 inflammasome activation in LPS-treated mouse BMDM cells assessed as inhibition of Bz-ATP-stimulated IL-1beta release at 1 uM incubated for 30 mins followed by Bz-ATP stimulation for 30 mins by ELISA method; assay type: cell-based; conditions: time 60.0 min
Summary of the method: (§1)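 Mouse BMDMs, C57BL/6 bone marrow cells differentiated 7 days with M-CSF 10 ng/mL, seeded 5 × 10^5/well. Primed with LPS 1 µg/mL for 2 h, then compound 1 µM in serum-free medium for 30 min, then Bz-ATP 100 µM for 30 min. Supernatant IL-1β by ELISA in pg/mL and as percent inhibition. Mean ± SEM of three independent experiments in triplicate.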

[2] = biological target: NACHT, LRR and PYD domains-containing protein 3 (Mus musculus) (UniProt Q8R4B8); experiment: Inhibition of NLRP3 inflammasome activation in LPS-treated mouse BMDM cells assessed as Bz-ATP-stimulated IL-1beta level at 1 uM incubated for 30 mins followed by Bz-ATP stimulation for 30 mins by ELISA method; assay type: cell-based; conditions: time 60.0 min; summary of the method: as §1
[3] = biological target: NACHT, LRR and PYD domains-containing protein 3 (Mus musculus) (UniProt Q8R4B8); experiment: Inhibition of NLRP3 inflammasome activation in LPS-treated mouse BMDM cells assessed as inhibition of Bz-ATP-stimulated IL-1beta release at 1 uM incubated for 30 mins followed by Bz-ATP stimulation for 30 mins by ELISA method relative to control; assay type: cell-based; conditions: time 60.0 min; summary of the method: as §1
[4] = Metabolic stability in mouse liver microsomes assessed as half life measured per mg protein at 1 uM measured upto 60 mins by LC-MS/MS analysis; assay type: ADME, Microsome
Summary of the method: (§2)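 Pooled human or CD-1 male mouse liver microsomes at 0.5 mg/mL with test compound 1 µM in 50 mM phosphate pH 7.4 and 3 mM MgCl2, preincubated 10 min at 37 °C. Percent parent remaining vs 0 min measured by LC-MS/MS. Cli = k/microsomal conc. × 1000; mean ± SD, n = 2.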

[5] = Metabolic stability in human liver microsomes assessed as half life measured per mg protein at 1 uM measured upto 60 mins by LC-MS/MS analysis; assay type: ADME, Microsome; summary of the method: as §2
[6] = Metabolic stability in human liver microsomes assessed as intrinsic clearance measured per mg protein at 1 uM measured upto 60 mins by LC-MS/MS analysis; assay type: ADME, Microsome; conditions: read-out: CLH; summary of the method: as §2
[7] = Metabolic stability in mouse liver microsomes assessed as intrinsic clearance measured per mg protein at 1 uM measured upto 60 mins by LC-MS/MS analysis; assay type: ADME, Microsome; conditions: read-out: CLH; summary of the method: as §2

Chain of NACHT, LRR and PYD domains-containing protein 3 (Mus musculus) (Q8R4B8 whole entry, the tested form may be a part): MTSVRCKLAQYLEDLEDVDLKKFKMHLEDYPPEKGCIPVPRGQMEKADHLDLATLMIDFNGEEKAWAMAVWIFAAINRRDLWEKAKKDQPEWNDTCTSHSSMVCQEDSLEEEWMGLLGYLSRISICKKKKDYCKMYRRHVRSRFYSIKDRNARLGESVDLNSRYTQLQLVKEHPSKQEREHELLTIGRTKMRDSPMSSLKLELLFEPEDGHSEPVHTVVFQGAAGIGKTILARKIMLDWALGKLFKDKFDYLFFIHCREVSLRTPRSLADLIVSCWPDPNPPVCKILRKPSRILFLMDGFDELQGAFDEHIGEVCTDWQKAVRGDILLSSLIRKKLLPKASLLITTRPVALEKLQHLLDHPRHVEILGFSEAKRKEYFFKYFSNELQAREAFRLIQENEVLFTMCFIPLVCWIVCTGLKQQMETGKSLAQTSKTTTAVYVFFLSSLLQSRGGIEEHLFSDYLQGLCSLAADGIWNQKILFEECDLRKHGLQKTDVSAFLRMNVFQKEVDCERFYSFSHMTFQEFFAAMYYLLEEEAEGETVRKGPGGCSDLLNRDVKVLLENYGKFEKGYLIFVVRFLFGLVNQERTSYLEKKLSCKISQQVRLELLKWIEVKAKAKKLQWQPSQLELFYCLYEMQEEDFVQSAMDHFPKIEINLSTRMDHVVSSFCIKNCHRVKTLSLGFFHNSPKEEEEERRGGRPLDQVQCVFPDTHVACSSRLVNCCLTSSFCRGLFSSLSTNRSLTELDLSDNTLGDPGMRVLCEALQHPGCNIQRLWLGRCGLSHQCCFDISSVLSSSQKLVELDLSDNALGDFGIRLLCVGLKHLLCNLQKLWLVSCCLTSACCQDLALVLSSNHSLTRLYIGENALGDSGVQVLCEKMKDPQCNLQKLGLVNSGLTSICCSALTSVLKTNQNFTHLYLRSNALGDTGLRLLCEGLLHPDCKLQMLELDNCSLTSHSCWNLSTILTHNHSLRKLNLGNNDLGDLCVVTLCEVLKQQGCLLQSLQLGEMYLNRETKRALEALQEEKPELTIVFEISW

Structure (SMILES)	Activity [2]	inhibition [3]	also measured
NCCCC[C@H](NS(=O)(=O)c1ccc([N+](=O)[O-])cc1)C(=O)Nc1c2c(cc3c1CCC3)CCC2	149 pg/mL	47.5%	
CC(C)[C@H](NS(=O)(=O)c1ccc(N)cc1)C(=O)Nc1c2c(cc3c1CCC3)CCC2		50.2%	
O=C(Nc1c2c(cc3c1CCC3)CCC2)[C@H](Cc1ccccc1)NS(=O)(=O)c1ccc([N+](=O)[O-])cc1	227 pg/mL	19.8%	
C[C@H](NS(=O)(=O)c1ccc(N)cc1)C(=O)Nc1c2c(cc3c1CCC3)CCC2		17.3%	
O=C(Nc1c2c(cc3c1CCC3)CCC2)[C@@H](Cc1ccccc1)NS(=O)(=O)c1ccc([N+](=O)[O-])cc1	143 pg/mL	49.5%	
CC(C)[C@@H](NS(=O)(=O)c1ccc(N)cc1)C(=O)Nc1c2c(cc3c1CCC3)CCC2		25.1%	
Nc1ccc(S(=O)(=O)N[C@H](Cc2ccccc2)C(=O)Nc2c3c(cc4c2CCC4)CCC3)cc1	152 pg/mL	46.4%	
Nc1ccc(S(=O)(=O)N[C@@H](Cc2ccccc2)C(=O)Nc2c3c(cc4c2CCC4)CCC3)cc1	175 pg/mL	38%	
O=C(Nc1c2c(cc3c1CCC3)CCC2)[C@H](Cc1ccc(O)cc1)NS(=O)(=O)c1ccc([N+](=O)[O-])cc1		34.7%	
CC(C)C[C@H](NS(=O)(=O)c1ccc(N)cc1)C(=O)Nc1c2c(cc3c1CCC3)CCC2	194 pg/mL	31.5%	
Nc1ccc(S(=O)(=O)NCC(=O)Nc2c3c(cc4c2CCC4)CCC3)cc1	348 pg/mL		inhibition [1]: inactive
CC(C)NCC(O)COc1cccc2ccccc12 (stereo not given) [PROPRANOLOL]			half-life at 1 µM [4]: 7.3 min; half-life at 1 µM [5]: 47 min
CCOc1ccc2ccc(=O)oc2c1			half-life at 1 µM [4]: 3.3 min; microsomal CLint at 1 µM [6]: 168 µL/min/mg; microsomal CLint at 1 µM [7]: 422 µL/min/mg; half-life at 1 µM [5]: 8.3 min
Nc1ccc(S(=O)(=O)NCCC(=O)Nc2c3c(cc4c2CCC4)CCC3)cc1	220 pg/mL	22.3%	
NCCCC[C@H](NS(=O)(=O)c1ccc(N)cc1)C(=O)Nc1c2c(cc3c1CCC3)CCC2	203 pg/mL	28.4%	
O=C(Nc1c2c(cc3c1CCC3)CCC2)[C@H](CNS(=O)(=O)c1ccc([N+](=O)[O-])cc1)c1ccccc1	156 pg/mL	44.8%	
Nc1ccc(S(=O)(=O)N[C@H](C(=O)Nc2c3c(cc4c2CCC4)CCC3)c2ccccc2)cc1	237 pg/mL	16.1%	

Second part, led by results:

Activity [2]	inhibition [3]	Structure (SMILES)	also measured
349 pg/mL		C[C@H](NS(=O)(=O)c1ccc([N+](=O)[O-])cc1)C(=O)Nc1c2c(cc3c1CCC3)CCC2	inhibition [1]: inactive
211 pg/mL	25.4%	Nc1ccc(S(=O)(=O)N2CCCC[C@H]2C(=O)Nc2c3c(cc4c2CCC4)CCC3)cc1	
131 pg/mL	53.7%	O=C(Nc1c2c(cc3c1CCC3)CCC2)[C@@H]1Cc2ccccc2CN1S(=O)(=O)c1ccc([N+](=O)[O-])cc1	
135 pg/mL	52.4%	O=C(Nc1c2c(cc3c1CCC3)CCC2)[C@@H]1CCCCN1S(=O)(=O)c1ccc([N+](=O)[O-])cc1	
131 pg/mL	53.9%	CC(C)C[C@H](NS(=O)(=O)c1ccc([N+](=O)[O-])cc1)C(=O)Nc1c2c(cc3c1CCC3)CCC2	
165 pg/mL	41.6%	Nc1ccc(S(=O)(=O)N2CCC[C@H]2C(=O)Nc2c3c(cc4c2CCC4)CCC3)cc1	
344 pg/mL		O=C(CNS(=O)(=O)c1ccc([N+](=O)[O-])cc1)Nc1c2c(cc3c1CCC3)CCC2	inhibition [1]: inactive
210 pg/mL	25.7%	O=C(Nc1c2c(cc3c1CCC3)CCC2)[C@@H]1CCCN1S(=O)(=O)c1ccc([N+](=O)[O-])cc1	
180 pg/mL	36.5%	O=C(CCNS(=O)(=O)c1ccc([N+](=O)[O-])cc1)Nc1c2c(cc3c1CCC3)CCC2	

Source: ChEMBL document CHEMBL5380838, “Novel Aryl Sulfonamide Derivatives as NLRP3 Inflammasome Inhibitors for the Potential Treatment of Cancer” (J Med Chem, 2023)
